Sampled rows, rich in hits. Any-hit rate of the full collection: about 2.5%.
CHO parental Ca: counter-screen for OX1R antagonists: effect in parental CHO cells. parental CHO-K1, ATP-induced calcium, Fluo-8 fluorescence. inhibition, % at 5.6 µM. 0.63% of 330,000 active. AID 463079;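 active means inhibition above that plate's mean sample inhibition plus 3 SD, cut at about 26% in these data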;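 further: 0% = ATP-challenged DMSO wells and 100% = DMSO wells without ATP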
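test system = CHO parental line | reagent = ATP stimulus | measured by = intracellular calcium via Fluo-8 no-wash fluorescent dye | control set = ATP and no-ATP DMSO wells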
zfTRPN1 agonist: agonists of zebrafish TRPN1 channel; activation, % at 3 µM; 0.18% of 220,000 active; HEK293 zebrafish TRPN1-YFP, Fluo-8 calcium fluorescence; 100% = response to 87 µM carbachol;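 active means activation above its plate's cutoff, the mean activation of test wells on that plate plus 3 SD, cut at about 19% in these data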;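 further: 0% = DMSO alone and 100% = 87 µM carbachol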
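System: zebrafish TRPN1-YFP in HEK293 cells / Dosing: 3 µM single point / Timing: dye loading 1 h at 37 °C, then 30 min room temperature / Signal: Fluo-8 calcium fluorescence, excitation 470-495 nm, emission 515-575 nm / Read-out basis: percent activation from peak over basal fluorescence ratio, control-normalized / Control set: high carbachol 87 µM, low DMSO alone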
TRPML3 agonist: human mucolipin-3 channel agonism | activation, % at 3 µM | Q8TDD5 | 0.29% of 220,000 active | HEK293 TRPML3-YFP, Fluo-8 calcium fluorescence; 100% = the carbachol control signal;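 active means activation above its plate's cutoff, the mean activation of the plate's test wells plus 3 SD, cut at about 12% in these data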;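 further: 0% = DMSO only wells and 100% = carbachol wells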
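Test system: HEK293 cells stably carrying human TRPML3-YFP; Doses: single dose, 3 µM final nominal compound, 0.3% DMSO final; Schedule: dye loading 1 h 37 °C then 30 min ambient, 125 s read; Technique: Fluo-8 calcium fluorescence; Benchmarks: high control carbachol 87 µM, low control DMSO.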
OX1R antag-1: blocks the human orexin 1 receptor; 1.8% of 330,000 active; OX1R-expressing cells, FRET antagonist read-out; inhibition, % at 6.6 µM; in the data active means inhibition mostly above about 38%, no sharp cut-off; inactive means mostly below about 40%;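 further: 0% = agonist challenge alone and 100% = reference antagonist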
Target sequence (O43613 whole entry, looked up): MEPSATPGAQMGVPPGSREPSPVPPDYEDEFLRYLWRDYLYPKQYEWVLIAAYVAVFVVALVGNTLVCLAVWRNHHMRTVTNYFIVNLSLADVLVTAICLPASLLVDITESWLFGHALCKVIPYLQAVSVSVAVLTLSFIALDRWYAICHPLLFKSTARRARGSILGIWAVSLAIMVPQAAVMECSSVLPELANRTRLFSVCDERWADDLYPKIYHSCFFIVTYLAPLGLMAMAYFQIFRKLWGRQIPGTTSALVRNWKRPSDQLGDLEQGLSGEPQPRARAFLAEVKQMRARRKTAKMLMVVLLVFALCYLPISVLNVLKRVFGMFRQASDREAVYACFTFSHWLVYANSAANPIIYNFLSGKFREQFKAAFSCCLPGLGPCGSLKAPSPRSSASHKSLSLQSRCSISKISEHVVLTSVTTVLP
OX1R antag-2: human HCRTR1 antagonism | CHO/OX1R cells, Fluo-8 calcium fluorescence, orexin A | inhibition, % at 5 µM | 0.43% of 330,000 active | AID 434989;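 active means inhibition above its plate's threshold, mean inhibition of all tested compounds on the plate plus 3 SD, cut at about 37% in these data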;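 further: 0% = orexin A challenge wells and 100% = SB-334867-A antagonist wells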
TRPN1 ag 2: activates zebrafish TRPN1, counter-screen for TRPML3 agonists; shares compounds with TRPML3 agonist; HEK293 zebrafish TRPN1-YFP, Fluo-8 calcium fluorescence; scaled: carbachol wells 100%, DMSO wells 0%; activation, % at 3 µM; 10% of 310 active;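 active means mean activation over replicates above a set limit taken from the earlier TRPN1 channel primary screen, cut at about 19% in these data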;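 further: 100% = carbachol and 0% = 0.3% DMSO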
TRPML3 ag conf: human TRPML3 agonism, confirmation | shares compounds with TRPML3 agonist | HEK293 TRPML3-YFP, Fluo-8 calcium fluorescence; 100% set by carbachol, 0% by DMSO | activation, % at 3 µM | 80% of 310 active;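 active means activation above a set limit derived from the earlier primary screen, cut at about 12% in these data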
Active calls of the source: *; · = no result given.

SMILES	CHO parental Ca	zfTRPN1 agonist	TRPML3 agonist	OX1R antag-1	OX1R antag-2	TRPN1 ag 2	TRPML3 ag conf
CC(=O)c1ccc(NC(=O)C2CCCN2S(=O)(=O)c2ccc(C)cc2)cc1 (stereo not given)	-12	2	1	24	-18	·	·
COc1ccc(/C=C2\SC(=O)N(CCNC(=O)Cn3cnnn3)C2=O)cc1	-10	0	1	20	-10	·	·
CCCN(CCC)S(=O)(=O)c1ccc(C(=O)N2CCCc3ccccc32)cc1	-12	6	133*	31	6	6	104*
O=S(=O)(c1ccc2ccccc2c1)N1CCCCC1	-7	0	16*	10	-13	0	12*
COc1ccc(N(CC(=O)NCCC2=CCCCC2)S(=O)(=O)c2c(C)[nH]c(=O)[nH]c2=O)cc1	-10	1	0	20	0	·	·
CC(=O)N(Nc1ccccc1)c1ccccc1	-3	·	·	-8	-7	·	·
O=C(CN1C(=O)S/C(=C/c2ccncc2)C1=O)N1CCOCC1	2	2	1	38	-4	·	·
COc1ccc(NC(C)(C)c2nnnn2-c2c(C)cccc2C)cc1	-19	-1	21*	28	6	2	10
Cc1ccc(Cl)cc1NC(=O)C1CCCN1S(=O)(=O)c1ccc(-c2ccc(=O)[nH]n2)s1 (stereo not given)	-6	·	·	8	-14	·	·
Cc1onc(-c2ccc(Cl)cc2)c1-c1ccnn1S(=O)(=O)c1cccc(C(F)(F)F)c1	-19	1	33*	11	-23	0	51*
Cc1ccc(CNc2ccc3c(c2)ncn3C(C)C)cc1	-18	13	36*	16	-11	36*	29*
O=[N+]([O-])c1cccnc1N1CCN(Cc2ccc3c(c2)OCO3)CC1	-11	·	·	12	-23	·	·
CCOC(=O)c1oc2ccccc2c1NC(=O)c1cccc(OC)c1	-33	-1	0	9	-52	·	·
O=C(COc1ccccc1)Nc1cccc2nsnc12	-22	0	0	51	-20	·	·
CCCCn1c(C)cc(C)c(S(=O)(=O)c2ccccc2C)c1=O	1	-2	18*	13	-25	-2	58*
CCOc1ccc(CN(C)c2nc(-c3cccnc3)nc3ccccc23)cc1OC	-6	·	·	42	-29	·	·
CC(=O)c1ccc(-c2ccc(C(=O)NCC(c3ccco3)N(C)C)o2)cc1 (stereo not given)	-14	·	·	24	-16	·	·
CCOc1ccc(/C=C2\SC(=S)NC2=O)cc1OC	2	1	1	46	-21	·	·
O=C(c1ccc([N+](=O)[O-])cc1)N(Cc1ccc(Cl)cc1Cl)N1C(=O)CCCC1=O	-15	2	16*	17	-27	2	25*
COc1ccccc1N1CC(C(=O)Nc2ccc(C)c(S(=O)(=O)N3CCOCC3)c2)CC1=O (stereo not given)	-10	·	·	6	-7	·	·
O=C(CN(CC1CCCO1)C(=O)CNS(=O)(=O)c1ccccc1)NCCc1ccccc1 (stereo not given)	-11	·	·	4	-2	·	·
CCC1CCCCN1S(=O)(=O)c1ccc(S(=O)(=O)N(Cc2cccs2)C2CC2)cc1 (stereo not given)	25	8	95*	29	54*	14	112*
CN(C)S(=O)(=O)c1cc([N+](=O)[O-])ccc1N1CCCCCC1	-10	-1	16*	13	-26	1	14*
O=C(C1CCN(S(=O)(=O)N2CCOCC2)CC1)N1CCOCC1	-3	1	16*	8	-14	0	1
COc1ccccc1C1CN=NC12CCCc1ccccc1C2=O (stereo not given)	-12	-2	24*	7	-36	0	91*
CC(C)c1ccc(S(=O)(=O)N2CCCCC2)cc1	-1	0	15*	31	-6	-1	15*
Cc1ccc2c(CC(=O)NNC(=O)c3ccncc3)coc2c1	-5	·	·	10	-1	·	·
Cc1cc(S(=O)(=O)N2CCCCCC2)c(Cl)cc1Cl	-36	0	26*	0	-33	-2	27*
N=C1SCC(=O)N1c1ncc(Cc2ccccc2Cl)s1	·	3	137*	·	·	5	170*

Source: PubChem BioAssay (The Scripps Research Institute Molecular Screening Center)
